Assay results taken from ChEMBL document CHEMBL3774381, “Discovery of Novel and Orally Bioavailable Inhibitors of PI3 Kinase Based on Indazole Substituted Morpholino-Triazines” (ACS Med Chem Lett, 2015).

Key:
[1] = Elimination half life in Swiss mouse plasma at 3 mg/kg, po after 0.16 to 8 hrs by LC-MS analysis; assay type: ADME, organism-based; conditions: read-out: beta t1/2 (converted)
How it was run: (§1)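 Single oral doses of 1, 3 and 10 mpk were given to mice in a dose-ranging study, with the 3 mpk screen run in Swiss mice. Plasma tmax, Cmax, AUC and elimination t1/2 were derived from each dose group.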

[2] = biological target: T1, Cytochrome P450 3A4 (Homo sapiens, UniProt P08684); experiment: Inhibition of CYP3A4 (unknown origin); assay type: ADME
[3] = Tmax in Swiss mouse plasma at 10 mg/kg, po after 0.16 to 8 hrs by LC-MS analysis; assay type: ADME, organism-based; how it was run: as §1
[4] = Cmax in Swiss mouse plasma at 1 mg/kg, po after 0.16 to 8 hrs by LC-MS analysis; assay type: ADME, organism-based; design: dose 1 mg/kg, route oral; how it was run: as §1
[5] = biological target: T2, Cytochrome P450 2D6 (Homo sapiens, UniProt P10635); experiment: Inhibition of CYP2D6 (unknown origin); assay type: ADME
How it was run: (§2)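 Inhibition of CYP3A4, CYP2C19 and CYP2D6 activity was screened with test compound at 10 μM.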

[6] = test system: Mus musculus; experiment: Toxicity in Swiss mouse assessed as hypothermia at 30 mg/kg, po bid for 5 days; assay type: organism-based; conditions: in vivo, 120 h
How it was run: (§3)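 Swiss mice were dosed orally at 30 mpk BID for 5 consecutive days. Body weight, body temperature (hyper- or hypothermia), body coat and level of physical activity were monitored throughout.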

[7] = AUC in Swiss mouse plasma at 1 mg/kg, po after 0.16 to 8 hrs by LC-MS analysis; assay type: ADME, organism-based; design: dose 1 mg/kg, time 0.16-8 hr, route oral
[8] = Elimination half life in Swiss mouse plasma at 1 mg/kg, po after 0.16 to 8 hrs by LC-MS analysis; assay type: ADME, organism-based; conditions: read-out: beta t1/2 (converted)
[9] = Cmax in Swiss mouse plasma at 10 mg/kg, po after 0.16 to 8 hrs by LC-MS analysis; assay type: ADME, organism-based; design: dose 10 mg/kg, route oral; how it was run: as §1
[10] = test system: A2780; experiment: Antiproliferative activity against human A2780 cells assessed as reduction in cell viability after 48 hrs by MTT assay; assay type: functional, cell-based; conditions: A2780, 48 h
How it was run: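 Cellular EC50 was determined in the A2780 ovarian cancer line, with a coefficient of variation below 5%.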

[11] = Metabolic stability in dog liver microsomes assessed as parent compound remaining at 10 uM after 2 hrs by HPLC analysis in presence of NADPH; assay type: ADME, Canis lupus familiaris; conditions: read-out: Stability
How it was run: (§4)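 Compound was incubated with isolated human, dog or mouse liver microsomes for 2 h. Parent concentration was followed by HPLC at 0, 0.5, 1 and 2 h, and the 2 h value is reported as remaining parent.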

[12] = biological target: Phosphatidylinositol 4,5-bisphosphate 3-kinase catalytic subunit alpha isoform (Homo sapiens, UniProt P42336); experiment: Inhibition of human recombinant PI3K-alpha using phosphatidylinositol biphosphate as substrate preincubated for 15 mins followed by substrate addition measured after 60 mins by HTRF assay
[13] = Metabolic stability in mouse liver microsomes assessed as parent compound remaining at 10 uM after 2 hrs by HPLC analysis in presence of NADPH; assay type: ADME; conditions: read-out: Stability; how it was run: as §4
[14] = test system: Mus musculus; experiment: Toxicity in Swiss mouse assessed as reduced physical activity at 30 mg/kg, po bid for 5 days; assay type: organism-based; conditions: in vivo, 120 h; how it was run: as §3
[15] = Elimination half life in Swiss mouse plasma at 10 mg/kg, po after 0.16 to 8 hrs by LC-MS analysis; assay type: ADME, organism-based; conditions: read-out: beta t1/2 (converted); how it was run: as §1
[16] = biological target: T3, Cytochrome P450 2C19 (Homo sapiens, UniProt P33261); experiment: Inhibition of CYP2C19 (unknown origin) at 10 uM; assay type: ADME; how it was run: as §2
[17] = AUC in Swiss mouse plasma at 3 mg/kg, po after 0.16 to 8 hrs by LC-MS analysis; assay type: ADME, organism-based; design: time lower 0.16 hr, dose 3 mg/kg, time upper 8 hr, route oral; how it was run: as §1
[18] = biological target: T2, Cytochrome P450 2D6; experiment: Inhibition of CYP2D6 (unknown origin) at 10 uM; assay type: ADME; how it was run: as §2
[19] = Tmax in Swiss mouse plasma at 3 mg/kg, po after 0.16 to 8 hrs by LC-MS analysis; assay type: ADME, organism-based; how it was run: as §1
[20] = biological target: T1, Cytochrome P450 3A4; experiment: Inhibition of CYP3A4 (unknown origin) at 10 uM; assay type: ADME; how it was run: as §2
[21] = Metabolic stability in human liver microsomes assessed as parent compound remaining at 10 uM after 2 hrs by HPLC analysis in presence of NADPH; assay type: ADME; conditions: read-out: Stability; how it was run: as §4
[22] = Cmax in Swiss mouse plasma at 3 mg/kg, po after 0.16 to 8 hrs by LC-MS analysis; assay type: ADME, organism-based; design: dose 3 mg/kg, route oral; how it was run: as §1
[23] = biological target: T3, Cytochrome P450 2C19; experiment: Inhibition of CYP2C19 (unknown origin); assay type: ADME; how it was run: as §2
[24] = test system: Mus musculus; experiment: Toxicity in Swiss mouse assessed as body weight loss at 30 mg/kg, po bid for 5 days; assay type: organism-based; conditions: in vivo, 120 h; how it was run: as §3
[25] = test system: Mus musculus; experiment: Toxicity in Swiss mouse assessed as changes in body coat at 30 mg/kg, po bid for 5 days; assay type: organism-based; conditions: in vivo, 120 h; how it was run: as §3
[26] = AUC in Swiss mouse plasma at 10 mg/kg, po after 0.16 to 8 hrs by LC-MS analysis; assay type: ADME, organism-based; design: dose 10 mg/kg, time 0.16-8 hr, route oral; how it was run: as §1
[27] = test system: Mus musculus; experiment: Toxicity in Swiss mouse assessed as hyperthermia at 30 mg/kg, po bid for 5 days; assay type: organism-based; conditions: in vivo, 120 h; how it was run: as §3
[28] = Tmax in Swiss mouse plasma at 1 mg/kg, po after 0.16 to 8 hrs by LC-MS analysis; assay type: ADME, organism-based; how it was run: as §1

Phosphatidylinositol 4,5-bisphosphate 3-kinase catalytic subunit alpha isoform, sequence (P42336 whole entry, canonical isoform): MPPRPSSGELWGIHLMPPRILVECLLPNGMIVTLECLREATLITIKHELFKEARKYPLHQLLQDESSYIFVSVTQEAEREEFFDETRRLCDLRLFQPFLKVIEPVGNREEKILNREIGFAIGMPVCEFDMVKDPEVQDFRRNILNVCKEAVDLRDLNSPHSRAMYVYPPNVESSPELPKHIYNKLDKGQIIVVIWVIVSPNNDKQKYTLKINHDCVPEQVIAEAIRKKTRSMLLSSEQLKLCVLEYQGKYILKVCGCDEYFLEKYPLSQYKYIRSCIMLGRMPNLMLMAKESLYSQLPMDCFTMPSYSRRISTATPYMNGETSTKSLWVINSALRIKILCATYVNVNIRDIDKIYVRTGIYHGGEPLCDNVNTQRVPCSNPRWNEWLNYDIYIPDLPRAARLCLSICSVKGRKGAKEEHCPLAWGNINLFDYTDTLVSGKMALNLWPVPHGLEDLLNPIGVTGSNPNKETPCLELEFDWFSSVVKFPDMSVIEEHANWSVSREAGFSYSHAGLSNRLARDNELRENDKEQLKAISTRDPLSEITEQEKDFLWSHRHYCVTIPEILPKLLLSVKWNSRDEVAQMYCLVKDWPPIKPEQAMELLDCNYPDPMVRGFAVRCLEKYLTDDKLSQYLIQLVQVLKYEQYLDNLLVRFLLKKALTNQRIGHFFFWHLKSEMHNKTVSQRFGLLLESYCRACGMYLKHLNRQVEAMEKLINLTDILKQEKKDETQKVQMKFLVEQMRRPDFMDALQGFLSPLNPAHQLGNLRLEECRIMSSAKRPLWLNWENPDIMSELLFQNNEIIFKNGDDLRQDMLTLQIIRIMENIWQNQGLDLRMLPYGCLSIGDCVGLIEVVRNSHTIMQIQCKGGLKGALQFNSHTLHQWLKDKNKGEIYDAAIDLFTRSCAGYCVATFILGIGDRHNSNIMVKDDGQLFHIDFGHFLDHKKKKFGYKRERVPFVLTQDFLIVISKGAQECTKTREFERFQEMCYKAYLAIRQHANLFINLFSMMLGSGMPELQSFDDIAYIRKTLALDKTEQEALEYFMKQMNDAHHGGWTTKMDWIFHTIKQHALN
T1 sequence (P08684 whole entry): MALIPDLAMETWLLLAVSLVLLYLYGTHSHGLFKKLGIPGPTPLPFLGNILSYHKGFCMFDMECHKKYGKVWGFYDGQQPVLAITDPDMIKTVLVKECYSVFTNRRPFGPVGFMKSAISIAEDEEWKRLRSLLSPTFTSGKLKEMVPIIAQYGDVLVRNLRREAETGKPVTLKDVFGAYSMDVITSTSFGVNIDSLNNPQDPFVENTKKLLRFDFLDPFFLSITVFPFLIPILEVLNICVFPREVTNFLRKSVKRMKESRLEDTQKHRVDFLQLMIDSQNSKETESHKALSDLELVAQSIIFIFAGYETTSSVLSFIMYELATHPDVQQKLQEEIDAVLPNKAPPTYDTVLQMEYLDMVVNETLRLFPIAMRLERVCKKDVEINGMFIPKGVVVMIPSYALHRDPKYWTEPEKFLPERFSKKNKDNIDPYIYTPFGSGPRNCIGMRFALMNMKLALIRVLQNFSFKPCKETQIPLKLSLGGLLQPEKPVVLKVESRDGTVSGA
T3 sequence (P33261 whole entry): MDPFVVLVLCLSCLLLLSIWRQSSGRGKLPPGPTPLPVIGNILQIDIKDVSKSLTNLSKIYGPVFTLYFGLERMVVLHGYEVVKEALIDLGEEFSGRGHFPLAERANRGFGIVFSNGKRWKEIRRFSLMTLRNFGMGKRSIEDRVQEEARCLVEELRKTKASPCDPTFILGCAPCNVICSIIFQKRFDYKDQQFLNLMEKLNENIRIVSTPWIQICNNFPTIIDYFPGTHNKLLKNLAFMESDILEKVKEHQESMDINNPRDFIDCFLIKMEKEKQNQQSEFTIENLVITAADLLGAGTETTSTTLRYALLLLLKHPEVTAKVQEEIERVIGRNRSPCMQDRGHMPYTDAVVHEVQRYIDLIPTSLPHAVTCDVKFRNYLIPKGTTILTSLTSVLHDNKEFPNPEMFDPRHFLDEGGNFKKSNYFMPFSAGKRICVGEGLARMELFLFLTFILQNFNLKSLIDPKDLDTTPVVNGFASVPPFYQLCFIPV
T2 sequence (P10635 whole entry): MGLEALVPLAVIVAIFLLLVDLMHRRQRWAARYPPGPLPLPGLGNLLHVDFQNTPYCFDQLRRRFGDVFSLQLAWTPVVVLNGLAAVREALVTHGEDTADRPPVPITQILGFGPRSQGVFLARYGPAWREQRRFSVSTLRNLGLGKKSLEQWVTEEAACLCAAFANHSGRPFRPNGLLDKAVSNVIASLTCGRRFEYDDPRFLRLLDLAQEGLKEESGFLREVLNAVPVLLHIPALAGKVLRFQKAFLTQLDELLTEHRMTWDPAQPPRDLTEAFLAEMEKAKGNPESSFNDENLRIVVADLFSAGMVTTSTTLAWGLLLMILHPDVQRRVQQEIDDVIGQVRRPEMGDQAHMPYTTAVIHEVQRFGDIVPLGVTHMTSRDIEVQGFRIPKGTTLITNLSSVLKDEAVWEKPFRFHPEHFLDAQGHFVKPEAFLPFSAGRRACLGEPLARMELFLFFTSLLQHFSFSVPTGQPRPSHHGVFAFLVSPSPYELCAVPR

CN(C)C(=O)c1ccc(Oc2nc(-c3cccc4[nH]ncc34)nc(N3CCOCC3)n2)cc1
half-life [1]: 4.86 h | IC50 [2]: > 15000 nM | Tmax [3]: 2.33 h | Cmax [4]: 360 nM | IC50 [5]: > 10000 nM | Activity [6]: Non-toxic | AUC [7]: 2.12 µM·h | half-life [8]: 6.93 h | Cmax [9]: 1800 nM | EC50 [10]: 520 nM | remaining at 2 h, 10 µM [11]: 83.8% | IC50 [12]: 60 nM | remaining at 2 h, 10 µM [13]: 45.6% | Activity [14]: Non-toxic | half-life [15]: 6.87 h | inhibition (INH) [16]: Not Active | AUC [17]: 5.25 µM·h | inhibition (INH) [18]: Not Active | Tmax [19]: 1 h | inhibition (INH) [20]: Not Active | remaining at 2 h, 10 µM [21]: 101% | Cmax [22]: 1240 nM | IC50 [23]: > 10000 nM | Activity [24]: Non-toxic | Activity [25]: Non-toxic | AUC [26]: 9.79 µM·h | Activity [27]: Non-toxic | Tmax [28]: 1 h

COC(=O)CNc1nc(-c2cccc(O)c2)nc(N2CCOCC2)n1
IC50 [12]: 1180 nM

O=C(O)CNc1nc(-c2ccccc2)nc(N2CCOCC2)n1
IC50 [12]: > 20000 nM

CN(C)C(=O)CNc1nc(-c2cccc3c2CCC3O)nc(N2CCOCC2)n1 (stereo unspecified)
IC50 [12]: > 20000 nM

NC(=O)c1cccc(Nc2nc(-c3cccc4[nH]ncc34)nc(N3CCOCC3)n2)c1
EC50 [10]: 820 nM | IC50 [12]: 80 nM

CS(=O)(=O)N1CCN(C(=O)CNc2nc(-c3cccc(O)c3)nc(N3CCOCC3)n2)CC1
IC50 [12]: 1060 nM

CN(C)C(=O)N1CCC(Oc2nc(-c3cccc4[nH]ncc34)nc(N3CCOCC3)n2)CC1
IC50 [2]: > 15000 nM | IC50 [5]: > 10000 nM | EC50 [10]: 720 nM | IC50 [12]: 60 nM | remaining at 2 h, 10 µM [13]: 24.8% | inhibition (INH) [16]: Not Active | inhibition (INH) [18]: Not Active | inhibition (INH) [20]: Not Active | remaining at 2 h, 10 µM [21]: 80.7% | IC50 [23]: > 10000 nM

CN(C)C(=O)CNc1nc(-c2cncc(O)c2)nc(N2CCOCC2)n1
IC50 [12]: 1600 nM

CNc1cccc(Nc2nc(-c3cccc4[nH]ncc34)nc(N3CCOCC3)n2)c1
EC50 [10]: 850 nM

CN(C)C(=O)c1cccc(Nc2nc(-c3cccc4[nH]ncc34)nc(N3CCOCC3)n2)c1
EC50 [10]: 800 nM | IC50 [12]: 60 nM

CN(C)C(=O)c1sccc1Nc1nc(-c2cccc3[nH]ncc23)nc(N2CCOCC2)n1
EC50 [10]: 1900 nM | IC50 [12]: 200 nM

c1ccc(Nc2nc(-c3cccc4[nH]ncc34)nc(N3CCOCC3)n2)cc1
EC50 [10]: 3690 nM | IC50 [12]: 800 nM

CN(CC(=O)O)c1nc(-c2cccc(O)c2)nc(N2CCOCC2)n1
IC50 [12]: 10000 nM

CN(C)C(=O)c1cc(Oc2nc(-c3cccc4[nH]ncc34)nc(N3CCOCC3)n2)cs1
EC50 [10]: 1400 nM | IC50 [12]: 100 nM

NC(=O)c1cccc(Oc2nc(-c3cccc4[nH]ncc34)nc(N3CCOCC3)n2)c1
EC50 [10]: 3220 nM | IC50 [12]: 270 nM

Nc1cccc(-c2nc(NCC(=O)O)nc(N3CCOCC3)n2)c1
IC50 [12]: > 10000 nM

CN(C)C(=O)CNc1nc(-c2cccc(C(N)=O)c2)nc(N2CCOCC2)n1
IC50 [12]: > 20000 nM

CN(C)C(=O)CNc1nc(-c2cccc3[nH]ncc23)nc(N2CCOCC2)n1
IC50 [12]: 1100 nM

CN(C)C(=O)[C@H]1CC[C@H](Oc2nc(-c3cccc4[nH]ncc34)nc(N3CCOCC3)n2)CC1
IC50 [2]: > 15000 nM | IC50 [5]: > 10000 nM | EC50 [10]: 680 nM | IC50 [12]: 60 nM | remaining at 2 h, 10 µM [13]: 27.3% | inhibition (INH) [16]: Not Active | inhibition (INH) [18]: Not Active | inhibition (INH) [20]: Not Active | remaining at 2 h, 10 µM [21]: 99% | IC50 [23]: > 10000 nM

CN(C)C(=O)CCNc1nc(-c2cccc3[nH]ncc23)nc(N2CCOCC2)n1
EC50 [10]: 6380 nM | IC50 [12]: 600 nM

Nc1nc(-c2cccc(O)c2)nc(N2CCOCC2)n1
IC50 [12]: 680 nM

NC(=O)CNc1nc(-c2cccc(O)c2)nc(N2CCOCC2)n1
IC50 [12]: 740 nM

O=C1CCN(c2nc(-c3cccc4[nH]ncc34)nc(N3CCOCC3)n2)CCN1
EC50 [10]: 2640 nM | IC50 [12]: 200 nM

CN(C)C(=O)CNc1nc(-c2cccc(O)c2)nc(N2CCOCC2)n1
IC50 [12]: 540 nM

CNC(=O)CNc1nc(-c2cccc(O)c2)nc(N2CCOCC2)n1
IC50 [12]: 730 nM

COc1cccc(-c2nc(NCC(=O)O)nc(N3CCOCC3)n2)c1
IC50 [12]: > 20000 nM

O=C1CN(c2nc(-c3cccc4[nH]ncc34)nc(N3CCOCC3)n2)CCN1
EC50 [10]: 3970 nM | IC50 [12]: 400 nM
